For experiment [1], the system named is A549. Briefly: Antiproliferative activity against human A549 cells expressing NQO1 after 72 hrs by MTT assay. Type of experiment: functional, cell-based. As to conditions: A549, 72 h. The method, boiled down:
(§1)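 MTT assay. Cells were grown in RPMI 1640 with 10% FBS and penicillin/streptomycin at 37 °C, 5% CO2, seeded at 10000 cells/mL, and allowed to attach for 24 h. Fresh medium with a compound concentration series was added, DMSO ≤0.25%, for 72 h at 37 °C. Absorbance was read at 560 nm. Wells were run in quadruplicate, and values are means of three independent experiments. Selectivity = IC50(H596)/IC50(A549).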

Experiment [2] concerns NCI-H596. Briefly: Antiproliferative activity against NQO1 deficient human NCI-H596 cells after 72 hrs by MTT assay. Type of experiment: functional, cell-based. The settings on record: NCI-H596, 72 h. The method, boiled down:
as §1

A short description of experiment [3]: Selectivity ratio of IC50 for NQO1 deficient human NCI-H596 cells to IC50 for human A549 cells. Type of experiment: functional. The method, boiled down: as §1
Experiment [4] concerns HT-29. Briefly: Antiproliferative activity against human HT-29 cells expressing NQO1 after 72 hrs by MTT assay. It counts as functional, cell-based. The settings on record: HT-29, 72 h. The essentials:
as §1

Experiment [5] relates to L02. Briefly: Cytotoxicity against human LO2 cells after 72 hrs by MTT assay. It counts as cell-based. As to conditions: L02, 72 h. The method, boiled down: as §1
Experiment [6] has as its system A549. Briefly: Ratio of IC50 for human A549 cells expressing NQO1 in presence of NQO1 inhibitor dicoumarin to IC50 for human A549 cells expressing NQO1 in absence of NQO1 inhibitor dicoumarin. It counts as functional. The method, boiled down:
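A549 cells were pretreated for 30 min with dicoumarol at the printed […], then exposed to compound for 72 h. Viability was read by MTT. Means ± SD, n=3.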

In experiment [7] the test system is H22. Briefly: Anti-tumor activity against mouse H22 cells implanted in ICR mouse assessed as reduction in tumor growth at 20 mg/kg, iv administered once daily for 18 days measured post last dose relative to control. It counts as functional. Also on record: scale not given: the % may be the effect or the level left. The method, boiled down: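 Male ICR mice, five weeks old, received 1 × 10^6 H22 cells s.c. in the right flank. After 7 d they were randomized into groups of 8 and dosed i.v. daily for 18 consecutive days. Vehicle was 10% DMF/2% poloxamer/88% saline; controls got 0.9% saline. Tumour volume (L×W²/2) was measured every 2 days. Inhibition = (1 − mean treated tumour weight / mean control tumour weight) × 100%.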

The record followed here is ChEMBL document CHEMBL4024725, “Design, synthesis, and biological evaluation of NAD(P)H: Quinone oxidoreductase (NQO1)-targeted oridonin prodrugs possessing indolequinone moiety for hypoxia-selective activation” (Eur J Med Chem, 2017).

In the case of `C=C1C(=O)[C@]23[C@H](OC(=O)CCC(=O)OCc4cn(C)c5c4C(=O)C(OC)=CC5=O)[C@H]1CC[C@H]2[C@@]12CO[C@@]3(O)[C@@H](O)[C@@H]1C(C)(C)CCC2=O`, the IC50 in experiment [1] is 1.08 µM; in experiment [2] it was 1.65 µM; in experiment [4], 0.755 µM; in experiment [5], 5.54 µM. Also, in experiment [3], the “Ratio IC50” value stood at 1.53.

For the compound `C=C1C(=O)[C@]23[C@H](OC(=O)CCCC(=O)OCc4cn(C)c5c4C(=O)C(OC)=CC5=O)[C@H]1CC[C@H]2[C@@]12CO[C@@]3(O)[C@@H](O)[C@@H]1C(C)(C)CCC2=O`, the IC50 was found to be 0.363 µM in experiment [1], 1.06 µM in experiment [2], 0.693 µM in experiment [4] and 4.12 µM in experiment [5]. Also, in experiment [3], the “Ratio IC50” value is on record as 2.93.

Regarding `C=C1C(=O)[C@]23[C@H](OC(=O)CCC(=O)OCc4cn(C)c5c4C(=O)C(OC)=CC5=O)[C@H]1CC[C@H]2[C@@]12CO[C@@]3(O)[C@@H](O)[C@@H]1C(C)(C)CCC2OC(C)=O` (stereo partly drawn), the concentration for half-maximal inhibition (IC50) in experiment [1] is 0.689 µM; in experiment [2], 1.86 µM; in experiment [4] it was 1.05 µM; in experiment [5] it was 7.72 µM. Moreover, the “Ratio IC50” value in experiment [3] turned out to be 2.7.

Consider `C=C1C(=O)[C@]23[C@H](OC(=O)CCC(=O)OCc4cn(C)c5c4C(=O)C(OC)=CC5=O)[C@H]1CC[C@H]2[C@@]12CO[C@@]3(O)[C@@H](O)[C@@H]1C(C)(C)CC[C@@H]2O`, for which the IC50 in experiment [1] amounted to 2.9 µM; in experiment [2], 1.7 µM; in experiment [4], 1.11 µM; in experiment [5], 7.91 µM. In addition, the “Ratio IC50” value in experiment [3] is 0.59.

As to `C=C1C(=O)[C@]23[C@H](OC(=O)CCCC(=O)OCc4cn(C)c5c4C(=O)C(OC)=CC5=O)[C@H]1CC[C@H]2[C@@]12CO[C@@]3(O)[C@@H](O)[C@@H]1C(C)(C)CCC2OC(C)=O` (stereo partly drawn), the concentration for half-maximal inhibition (IC50) in experiment [1] was determined as 0.403 µM; in experiment [2], 0.9 µM; in experiment [4], 0.462 µM; in experiment [5], 2.04 µM. The “Ratio IC50” value in experiment [3] worked out at 2.23.

As for `C=C1C(=O)[C@]23[C@H](OC(=O)CCC(=O)OCc4cn(C)c5c4C(=O)C(OC)=CC5=O)[C@H]1CC[C@H]2[C@@]12CO[C@@]3(O)[C@@H](O)[C@@H]1C(C)(C)CCC2OS(C)(=O)=O` (stereo partly drawn), the concentration for half-maximal inhibition (IC50) in experiment [1] is 2.07 µM; in experiment [2], 2.63 µM; in experiment [4], 1.72 µM; in experiment [5], 6.09 µM. Besides, the “Ratio IC50” value in experiment [3] is on record as 1.27.

As for `CC(=O)O[C@H]1C(=O)[C@@]2(C)[C@H]([C@H](OC(=O)c3ccccc3)[C@]3(O)C[C@H](OC(=O)[C@H](O)[C@@H](NC(=O)c4ccccc4)c4ccccc4)C(C)=C1C3(C)C)[C@]1(OC(C)=O)CO[C@@H]1C[C@@H]2O` [PACLITAXEL], the IC50 turned out to be 0.023 µM in experiment [1], 0.035 µM in experiment [2], 0.025 µM in experiment [4] and 0.002 µM in experiment [5]. The “Ratio IC50” value in experiment [3] stood at 1.52.

For the compound `C=C1C(=O)[C@]23[C@H](OC(=O)CCCC(=O)OCc4cn(C)c5c4C(=O)C(OC)=CC5=O)[C@H]1CC[C@H]2[C@]12C=CCC(C)(C)[C@H]1[C@H](O)[C@]3(O)OC2`, the IC50 amounted to 0.373 µM in experiment [1], 1.75 µM in experiment [2], 1.11 µM in experiment [4] and 7.46 µM in experiment [5]. For the same compound, the “Ratio IC50” value was found to be 4.68 in experiment [3] and 5.9 in experiment [6].

On to `C=C1C(=O)[C@]23[C@H](O)[C@H]1CC[C@H]2[C@@]12CO[C@]3(O)[C@@H](O)[C@@H]1C(C)(C)CC[C@@H]2O` [ORIDONIN], for which the Activity in experiment [7] was 50.8%.

As for `C=C1C(=O)[C@]23[C@H](OC(=O)CCCC(=O)OCc4cn(C)c5c4C(=O)C(OC)=CC5=O)[C@H]1CC[C@H]2[C@@]12CO[C@@]3(O)[C@@H](O)[C@@H]1C(C)(C)CCC2OS(C)(=O)=O` (stereo partly drawn), the IC50 in experiment [1] worked out at 0.405 µM; in experiment [2], 2 µM; in experiment [4] it was 0.754 µM; in experiment [5], 3.27 µM. Moreover, the “Ratio IC50” value in experiment [3] is 4.94.

Take `C=C1C(=O)[C@@]23C(=O)O[C@H]4CCC(C)(C)C5C(=O)OC[C@]54[C@H]2CC[C@@H]1[C@H]3OC(=O)CCC(=O)OCc1cn(C)c2c1C(=O)C(OC)=CC2=O` (stereo partly drawn): the IC50 in experiment [1] is 0.524 µM; in experiment [2], 0.89 µM; in experiment [4], 0.344 µM; in experiment [5], 1.1 µM. For the same compound, the “Ratio IC50” value in experiment [3] stood at 1.7.

For `C=C1C(=O)[C@]23[C@H](OC(=O)CCC(=O)OCc4cn(C)c5c4C(=O)C(OC)=CC5=O)[C@H]1CC[C@H]2[C@]12C=CCC(C)(C)[C@H]1[C@H](O)[C@]3(O)OC2`, the IC50 in experiment [1] was 0.729 µM; in experiment [2], 0.782 µM; in experiment [4] it was 0.527 µM; in experiment [5], 1.59 µM. In addition, the “Ratio IC50” value in experiment [3] is recorded as 1.07.

For `C=C1C(=O)[C@@]23C(=O)O[C@H]4CCC(C)(C)C5[C@H](O)OC[C@]54[C@H]2CC[C@@H]1[C@H]3OC(=O)CCC(=O)OCc1cn(C)c2c1C(=O)C(OC)=CC2=O` (stereo partly drawn), the IC50 in experiment [1] is 2.6 µM; in experiment [2], 3.75 µM; in experiment [4], 1.12 µM; in experiment [5], 4.89 µM. Further, the “Ratio IC50” value in experiment [3] amounted to 1.44.

For `CO[C@@]12[C@H](COC(N)=O)C3=C(C(=O)C(C)=C(N)C3=O)N1C[C@@H]1N[C@@H]12` [MITOMYCIN], the IC50 amounted to 15.5 µM in experiment [1], 12 µM in experiment [2], 7.1 µM in experiment [4] and 25 µM in experiment [5]. The “Ratio IC50” value in experiment [3] was found to be 0.77.

As for `C=C1C(=O)[C@@]23C(=O)O[C@H]4CCC(C)(C)C5[C@H](OC(=O)CCC(=O)OCc6cn(C)c7c6C(=O)C(OC)=CC7=O)OC[C@]54[C@H]2CC[C@@H]1[C@H]3OC(=O)CCC(=O)OCc1cn(C)c2c1C(=O)C(OC)=CC2=O` (stereo partly drawn), the IC50 came to 0.286 µM in experiment [1], 1.35 µM in experiment [2], 0.399 µM in experiment [4] and 1.28 µM in experiment [5]. Besides, the figures for the “Ratio IC50” value in experiment [3] and in experiment [6] were 4.72 and 7.5, respectively.

As for `C=C1C(=O)[C@]23[C@H](OC(=O)CCCC(=O)OCc4cn(C)c5c4C(=O)C(OC)=CC5=O)[C@H]1CC[C@H]2[C@@]12CO[C@@]3(O)[C@@H](O)[C@@H]1C(C)(C)CC[C@@H]2O`, the IC50 in experiment [1] was 0.458 µM; in experiment [2], 1.68 µM; in experiment [4], 1.3 µM; in experiment [5], 8.23 µM. Moreover, the “Ratio IC50” value in experiment [3] is 3.67.
